A short description of experiment [1]: hit retest on RPL19A-GFP reporter strain – cell-based, S. cerevisiae, flow cytometry, cherry picks, mother/daughter gates, confirmation (AID 2270;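 active = GFP response below 50% of the DMSO control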). The conditions noted are these: 3 h, at 10 µM, stronger effect = lower value, 100 = same GFP as DMSO wells. (In general: Flow cytometry measures light scatter and fluorescence of single cells or particles in a stream.)
Experiment [2] can be described thus: yeast TOR pathway reporter LAP4-GFP change – cell-based, cherry picks, flow cytometry, mother/daughter gates, confirmation (AID 2271;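 active = GFP response above 150% of the DMSO control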;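 also: ratio of sample to DMSO plate mean so 100% equals DMSO level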). The conditions noted are these: S. cerevisiae LAP4-GFP strain, 3 h, at 10 µM, stronger effect = higher value, 100 means same as DMSO control. In outline: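 System: Alexa 633-stained baker's yeast GFP-fusion strain / Medium: synthetic complete (SC) yeast growth medium / Doses: compound at 10 µM, single point / Times: 3 h treatment at 30 °C with rotation / Detection: HT flow cytometry, GFP fluorescence channel / Benchmarks: DMSO-only negative wells, rapamycin 400 ng/mL positive wells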

Experiment [3] is described as follows: TOR pathway reporter MEP2-GFP, retest of hits – S. cerevisiae, flow cytometry GFP, cherry picks, confirmation (AID 2272;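 active = GFP response above 150% of the DMSO control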;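 also: ratio of well signal to plate DMSO mean so 100% equals DMSO level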). The note with it: S. cerevisiae MEP2-GFP strain, 3 h, at 10 µM, stronger effect = higher value.
The nature of experiment [4]: yeast AGP1-GFP fluorescence change, single-dose – cell-based, flow cytometry, S. cerevisiae, cherry picks, confirmation (AID 2273).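 Also: median GFP channel fluorescence over the whole cell population gate.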 The note with it: S. cerevisiae AGP1-GFP strain, 3 h, at 10 µM.
Experiment [5] can be described thus: TOR pathway CIT2 reporter hit retest – S. cerevisiae, GFP fusion, cherry picks, mother/daughter gates, confirmation (AID 2274). The conditions noted are these: S. cerevisiae CIT2-GFP strain, flow cytometry, 3 h, at 10 µM, stronger effect = higher value.
The mark [6] stands for this setting: measured here: daughter cell gate.
Where [7] appears, read: measured here: mother cell gate.
The mark [8] stands for this setting: measured here: daughter cell gate response.
Where [9] appears, read: measured here: mother cell gate response.

The source made the active and inactive calls.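 The calls were made as follows, unless noted: active = GFP response above 150% of the DMSO level; inconclusive = fewer than 70 events counted for a yeast strain; inactive = the rest.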

With `O=C(O)c1ccccc1SC1CC(=O)N(c2ccc3c(c2)OCO3)C1=O` (centres undefined), the GFP response vs DMSO in experiment [1] was 97.6% (inactive); in experiment [1] (setting [6]), 102%; in experiment [1] (setting [7]) it was 93.8%; in experiment [3] it was 103% (inactive). The figures for the GFP response relative to DMSO in experiment [2], in experiment [2] (setting [8]) and in experiment [2] (setting [9]) were 106% (inactive), 102% and 108%, respectively. Further, the GFP response, % of DMSO in experiment [4] is 102% (inactive); in experiment [5] it was 95.8% (inactive); in experiment [5] (setting [6]) it was 99.3%; in experiment [5] (setting [7]), 94.9%.

Take `Cc1ccccc1C(=O)NNC(=S)NC(=O)c1ccc(Cl)cc1Cl`: the GFP response vs DMSO in experiment [1] is 104% (inactive); in experiment [1] (setting [6]), 105%; in experiment [1] (setting [7]) it was 104%; in experiment [3] it was 118% (inactive). In addition, the results for the GFP response relative to DMSO in experiment [2], in experiment [2] (setting [8]) and in experiment [2] (setting [9]) were 143% (inactive), 124% and 140%, respectively. Further, the GFP response, % of DMSO is 97.1% (inactive) in experiment [4], 101% (inactive) in experiment [5], 109% in experiment [5] (setting [6]) and 94.5% in experiment [5] (setting [7]).

For the molecule `CCCc1[nH]nc2c1C(c1ccc(OC)c(Cn3nnc4ccccc43)c1)C(C#N)=C(N)O2` (centres undefined), the GFP response vs DMSO in experiment [1] is 98% (inactive); in experiment [1] (setting [6]), 98.6%; in experiment [1] (setting [7]), 98.2%; in experiment [3], 100% (inactive). The GFP response relative to DMSO in experiment [2] is 104% (inactive); in experiment [2] (setting [8]), 102%; in experiment [2] (setting [9]), 103%. In addition, the GFP response, % of DMSO in experiment [4] was 103% (inactive); in experiment [5], 99.7% (inactive); in experiment [5] (setting [6]), 99.1%; in experiment [5] (setting [7]), 99.7%.

Regarding `Cc1ccc2nc(Cl)c3nnnn3c2c1`, the GFP response vs DMSO in experiment [1] was 66.6% (inactive); in experiment [1] (setting [6]) it was 58.4%; in experiment [1] (setting [7]), 56.7%; in experiment [3], 152% (inactive). Further, the GFP response relative to DMSO in experiment [2] was 281% (active); in experiment [2] (setting [8]), 153%; in experiment [2] (setting [9]) it was 270%. For the same molecule, the GFP response, % of DMSO in experiment [4] is 109% (inactive); in experiment [5], 82.8% (inactive); in experiment [5] (setting [6]), 84.8%; in experiment [5] (setting [7]), 72.3%.

With `O=C(Sc1cccc2cccnc12)c1ccccc1Br`, the GFP response vs DMSO was 96.8% (inactive) in experiment [1], 92.3% in experiment [1] (setting [6]), 98.5% in experiment [1] (setting [7]) and 122% (inactive) in experiment [3]. The GFP response relative to DMSO is 151% (active) in experiment [2], 144% in experiment [2] (setting [8]) and 153% in experiment [2] (setting [9]). Also, the GFP response, % of DMSO was 95.8% (inactive) in experiment [4], 114% (inactive) in experiment [5], 115% in experiment [5] (setting [6]) and 112% in experiment [5] (setting [7]).

On to `CCCc1nn(-c2ccccc2)c2c1C(c1cccs1)C(C#N)=C(N)O2` (centres undefined), for which the GFP response vs DMSO is 101% (inactive) in experiment [1], 100% in experiment [1] (setting [6]), 102% in experiment [1] (setting [7]) and 95.7% (inactive) in experiment [3]. Moreover, the values for the GFP response relative to DMSO in experiment [2], in experiment [2] (setting [8]) and in experiment [2] (setting [9]) were 90.2% (inactive), 92.5% and 95.2%, respectively. Further, the GFP response, % of DMSO was 95.9% (inactive) in experiment [4], 102% (inactive) in experiment [5], 98.1% in experiment [5] (setting [6]) and 102% in experiment [5] (setting [7]).

In the case of `O=C(/C=C/c1ccc(-c2ccccc2[N+](=O)[O-])o1)c1ccc(Br)cc1`, the GFP response vs DMSO is 96.4% (inactive) in experiment [1], 97.6% in experiment [1] (setting [6]), 96.7% in experiment [1] (setting [7]) and 105% (inactive) in experiment [3]. Moreover, the GFP response relative to DMSO in experiment [2] is 121% (inactive); in experiment [2] (setting [8]) it was 118%; in experiment [2] (setting [9]), 126%. In addition, the GFP response, % of DMSO in experiment [4] is 94.1% (inactive); in experiment [5] it was 101% (inactive); in experiment [5] (setting [6]), 105%; in experiment [5] (setting [7]) it was 99.7%.

In the case of `COc1ccc(N2CCN(c3nc4c(C)cccn4c(=O)c3/C=C(\C#N)C(N)=O)CC2)cc1`, the GFP response vs DMSO in experiment [1] was 97.8% (inactive); in experiment [1] (setting [6]) it was 97.3%; in experiment [1] (setting [7]), 97.5%; in experiment [3] it was 103% (inactive). The GFP response relative to DMSO is 101% (inactive) in experiment [2], 101% in experiment [2] (setting [8]) and 101% in experiment [2] (setting [9]). Moreover, the GFP response, % of DMSO in experiment [4] was 106% (inactive); in experiment [5] it was 103% (inactive); in experiment [5] (setting [6]), 105%; in experiment [5] (setting [7]) it was 102%.

With `COc1cc(/C=C2\C(=O)ON=C2c2ccc(Cl)cc2)ccc1O`, the GFP response vs DMSO in experiment [1] was 105% (inactive); in experiment [1] (setting [6]) it was 106%; in experiment [1] (setting [7]), 99.4%; in experiment [3], 102% (inactive). Moreover, the values for the GFP response relative to DMSO in experiment [2], in experiment [2] (setting [8]) and in experiment [2] (setting [9]) were 126% (inactive), 122% and 128%, respectively. Moreover, the GFP response, % of DMSO in experiment [4] was 100% (inactive); in experiment [5], 108% (inactive); in experiment [5] (setting [6]), 114%; in experiment [5] (setting [7]), 99.8%.

`CCC(=O)Nc1nc(C)c(-c2csc(Nc3cccc(C(=O)O)c3)n2)s1`: the GFP response vs DMSO in experiment [1] was 97.3% (inactive); in experiment [1] (setting [6]), 97.8%; in experiment [1] (setting [7]), 97.3%; in experiment [3] it was 101% (inactive). In addition, the GFP response relative to DMSO is 85.8% (inactive) in experiment [2], 89.8% in experiment [2] (setting [8]) and 87.3% in experiment [2] (setting [9]). Moreover, the GFP response, % of DMSO in experiment [4] was 94.8% (inactive); in experiment [5], 100% (inactive); in experiment [5] (setting [6]), 101%; in experiment [5] (setting [7]), 100%.

On to `Clc1ccc(C2=NNC(=NCc3ccccc3)SC2)cc1`, for which the GFP response vs DMSO in experiment [1] is 95.6% (inactive); in experiment [1] (setting [6]), 94.6%; in experiment [1] (setting [7]), 86.8%; in experiment [3], 98.3% (inactive). Also, the values for the GFP response relative to DMSO in experiment [2], in experiment [2] (setting [8]) and in experiment [2] (setting [9]) were 97.9% (inactive), 97.6% and 98.3%, respectively. For the same molecule, the GFP response, % of DMSO in experiment [4] is 93.9% (inactive); in experiment [5], 99.7% (inactive); in experiment [5] (setting [6]) it was 101%; in experiment [5] (setting [7]), 98.5%.

Consider `COCc1nnc(NC(=O)c2ccc(S(=O)(=O)N(C)C3CCCCC3)cc2)o1`, for which the GFP response vs DMSO in experiment [1] was 97.6% (inactive); in experiment [1] (setting [6]), 98.6%; in experiment [1] (setting [7]), 97.2%; in experiment [3] it was 102% (inactive). In addition, the GFP response relative to DMSO is 103% (inactive) in experiment [2], 102% in experiment [2] (setting [8]) and 104% in experiment [2] (setting [9]). The GFP response, % of DMSO in experiment [4] was 97.8% (inactive); in experiment [5], 103% (inactive); in experiment [5] (setting [6]), 103%; in experiment [5] (setting [7]), 102%.

On to `CSc1ccc(-c2cc(=O)c3ccccc3o2)cc1`, for which the GFP response vs DMSO is 92% (inactive) in experiment [1], 89.3% in experiment [1] (setting [6]), 92.5% in experiment [1] (setting [7]) and 95.2% (inactive) in experiment [3]. For the same molecule, the GFP response relative to DMSO in experiment [2] was 117% (inactive); in experiment [2] (setting [8]), 110%; in experiment [2] (setting [9]) it was 118%. The GFP response, % of DMSO in experiment [4] was 90.5% (inactive); in experiment [5] it was 84.7% (inactive); in experiment [5] (setting [6]), 81.6%; in experiment [5] (setting [7]), 84.8%.

With `CCS(=O)(=O)N1N=C(c2ccc(NS(C)(=O)=O)cc2)CC1c1ccccc1` (centres undefined), the GFP response vs DMSO in experiment [1] was 99.8% (inactive); in experiment [1] (setting [6]), 98.4%; in experiment [1] (setting [7]) it was 99%; in experiment [3] it was 108% (inactive). Besides, the GFP response relative to DMSO in experiment [2] was 101% (inactive); in experiment [2] (setting [8]), 104%; in experiment [2] (setting [9]), 99.5%. Besides, the GFP response, % of DMSO in experiment [4] is 106% (inactive); in experiment [5], 101% (inactive); in experiment [5] (setting [6]), 103%; in experiment [5] (setting [7]) it was 103%.

For the origin of these results see PubChem BioAssay.
